# Source: ChEMBL document CHEMBL1629653, “CMY-31 and CMY-36 cephalosporinases encoded by ColE1-like plasmids” (Antimicrob Agents Chemother, 2009)
# Tested on: not listed separately
# Assay: Antimicrobial activity against Salmonella enterica serotype Newport AM17274 expressing CMY-31 cephalosporinase by agar dilution method
# Type: functional, Salmonella enterica subsp. enterica serovar Newport
# How it was run: (§1)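 MICs of β-lactams determined by agar dilution against the clinical isolates.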
row,SMILES,MIC [µg/mL]
1,CO/N=C(\C(=O)N[C@@H]1C(=O)N2C(C(=O)[O-])=C(C[N+]3(C)CCCC3)CS[C@H]12)c1csc(N)n1,0.12
2,CC1(C)S[C@@H]2[C@H](NC(=O)[C@H](N)c3ccc(O)cc3)C(=O)N2[C@H]1C(=O)O [AMOXICILLIN],> 256
3,CO/N=C(\C(=O)N[C@@H]1C(=O)N2C(C(=O)O)=C(COC(C)=O)CS[C@H]12)c1csc(N)n1 [CEFOTAXIME],32
4,CO[C@@]1(NC(=O)Cc2cccs2)C(=O)N2C(C(=O)O)=C(COC(N)=O)CS[C@@H]21 [CEFOXITIN],> 256
5,CC(C)(O/N=C(\C(=O)N[C@@H]1C(=O)N2C(C(=O)[O-])=C(C[n+]3ccccc3)CS[C@H]12)c1csc(N)n1)C(=O)O [CEFTAZIDIME],32
6,CO/N=C(\C(=O)N[C@@H]1C(=O)N2C(C(=O)O)=C(CSc3nc(=O)c(O)nn3C)CS[C@H]12)c1csc(N)n1 [CEFTRIAXONE],16

# Tested on: Klebsiella pneumoniae
# Assay: Antimicrobial activity against Klebsiella pneumoniae HP205 expressing CMY-36 cephalosporinase by agar dilution method
# Type: functional
# How it was run: as §1
row,SMILES,MIC [µg/mL]
1,CC1(C)S[C@@H]2[C@H](NC(=O)[C@H](N)c3ccc(O)cc3)C(=O)N2[C@H]1C(=O)O [AMOXICILLIN],> 256
2,CO/N=C(\C(=O)N[C@@H]1C(=O)N2C(C(=O)O)=C(COC(C)=O)CS[C@H]12)c1csc(N)n1 [CEFOTAXIME],32
3,CO[C@@]1(NC(=O)Cc2cccs2)C(=O)N2C(C(=O)O)=C(COC(N)=O)CS[C@@H]21 [CEFOXITIN],> 256
4,CC(C)(O/N=C(\C(=O)N[C@@H]1C(=O)N2C(C(=O)[O-])=C(C[n+]3ccccc3)CS[C@H]12)c1csc(N)n1)C(=O)O [CEFTAZIDIME],64
5,CO/N=C(\C(=O)N[C@@H]1C(=O)N2C(C(=O)O)=C(CSc3nc(=O)c(O)nn3C)CS[C@H]12)c1csc(N)n1 [CEFTRIAXONE],32

# Tested on: Escherichia coli
# Assay: Antimicrobial activity against Escherichia coli DH5[alpha] transformant harboring pA172 plasmid expressing cephalosporinase CMY-31 by agar dilution method
# Type: functional
row,SMILES,MIC [µg/mL]
1,CO/N=C(\C(=O)N[C@@H]1C(=O)N2C(C(=O)[O-])=C(C[N+]3(C)CCCC3)CS[C@H]12)c1csc(N)n1,0.12
2,CC1(C)S[C@@H]2[C@H](NC(=O)[C@H](N)c3ccc(O)cc3)C(=O)N2[C@H]1C(=O)O [AMOXICILLIN],> 256
3,CO/N=C(\C(=O)N[C@@H]1C(=O)N2C(C(=O)O)=C(COC(C)=O)CS[C@H]12)c1csc(N)n1 [CEFOTAXIME],32
4,CO[C@@]1(NC(=O)Cc2cccs2)C(=O)N2C(C(=O)O)=C(COC(N)=O)CS[C@@H]21 [CEFOXITIN],> 256
5,CC(C)(O/N=C(\C(=O)N[C@@H]1C(=O)N2C(C(=O)[O-])=C(C[n+]3ccccc3)CS[C@H]12)c1csc(N)n1)C(=O)O [CEFTAZIDIME],128
6,CO/N=C(\C(=O)N[C@@H]1C(=O)N2C(C(=O)O)=C(CSc3nc(=O)c(O)nn3C)CS[C@H]12)c1csc(N)n1 [CEFTRIAXONE],32

# Tested on: Escherichia coli
# Assay: Antimicrobial activity against Escherichia coli DH5[alpha] transformant harboring pH205 plasmid expressing cephalosporinase CMY-36 by agar dilution method
# Type: functional
row,SMILES,MIC [µg/mL]
1,CO/N=C(\C(=O)N[C@@H]1C(=O)N2C(C(=O)[O-])=C(C[N+]3(C)CCCC3)CS[C@H]12)c1csc(N)n1,0.25
2,CC1(C)S[C@@H]2[C@H](NC(=O)[C@H](N)c3ccc(O)cc3)C(=O)N2[C@H]1C(=O)O [AMOXICILLIN],> 256
3,CO/N=C(\C(=O)N[C@@H]1C(=O)N2C(C(=O)O)=C(COC(C)=O)CS[C@H]12)c1csc(N)n1 [CEFOTAXIME],32
4,CO[C@@]1(NC(=O)Cc2cccs2)C(=O)N2C(C(=O)O)=C(COC(N)=O)CS[C@@H]21 [CEFOXITIN],> 256
5,CC(C)(O/N=C(\C(=O)N[C@@H]1C(=O)N2C(C(=O)[O-])=C(C[n+]3ccccc3)CS[C@H]12)c1csc(N)n1)C(=O)O [CEFTAZIDIME],128
6,CO/N=C(\C(=O)N[C@@H]1C(=O)N2C(C(=O)O)=C(CSc3nc(=O)c(O)nn3C)CS[C@H]12)c1csc(N)n1 [CEFTRIAXONE],64

# Tested on: Escherichia coli
# Assay: Antimicrobial activity against Escherichia coli DH5[alpha] harboring pB-c31 plasmid expressing cephalosporinase CMY-31 by agar dilution method
# Type: functional
row,SMILES,MIC [µg/mL]
1,CO/N=C(\C(=O)N[C@@H]1C(=O)N2C(C(=O)[O-])=C(C[N+]3(C)CCCC3)CS[C@H]12)c1csc(N)n1,0.25
2,CC1(C)S[C@@H]2[C@H](NC(=O)[C@H](N)c3ccc(O)cc3)C(=O)N2[C@H]1C(=O)O [AMOXICILLIN],> 256
3,CO/N=C(\C(=O)N[C@@H]1C(=O)N2C(C(=O)O)=C(COC(C)=O)CS[C@H]12)c1csc(N)n1 [CEFOTAXIME],128
4,CO[C@@]1(NC(=O)Cc2cccs2)C(=O)N2C(C(=O)O)=C(COC(N)=O)CS[C@@H]21 [CEFOXITIN],> 256
5,CC(C)(O/N=C(\C(=O)N[C@@H]1C(=O)N2C(C(=O)[O-])=C(C[n+]3ccccc3)CS[C@H]12)c1csc(N)n1)C(=O)O [CEFTAZIDIME],256
6,CO/N=C(\C(=O)N[C@@H]1C(=O)N2C(C(=O)O)=C(CSc3nc(=O)c(O)nn3C)CS[C@H]12)c1csc(N)n1 [CEFTRIAXONE],256

# Tested on: Escherichia coli
# Assay: Antimicrobial activity against Escherichia coli DH5[alpha] harboring pB-c36 plasmid expressing cephalosporinase CMY-36 by agar dilution method
# Type: functional
row,SMILES,MIC [µg/mL]
1,CO/N=C(\C(=O)N[C@@H]1C(=O)N2C(C(=O)[O-])=C(C[N+]3(C)CCCC3)CS[C@H]12)c1csc(N)n1,0.25
2,CC1(C)S[C@@H]2[C@H](NC(=O)[C@H](N)c3ccc(O)cc3)C(=O)N2[C@H]1C(=O)O [AMOXICILLIN],> 256
3,CO/N=C(\C(=O)N[C@@H]1C(=O)N2C(C(=O)O)=C(COC(C)=O)CS[C@H]12)c1csc(N)n1 [CEFOTAXIME],128
4,CO[C@@]1(NC(=O)Cc2cccs2)C(=O)N2C(C(=O)O)=C(COC(N)=O)CS[C@@H]21 [CEFOXITIN],> 256
5,CC(C)(O/N=C(\C(=O)N[C@@H]1C(=O)N2C(C(=O)[O-])=C(C[n+]3ccccc3)CS[C@H]12)c1csc(N)n1)C(=O)O [CEFTAZIDIME],256
6,CO/N=C(\C(=O)N[C@@H]1C(=O)N2C(C(=O)O)=C(CSc3nc(=O)c(O)nn3C)CS[C@H]12)c1csc(N)n1 [CEFTRIAXONE],128

# Tested on: Escherichia coli
# Assay: Antimicrobial activity against Escherichia coli DH5[alpha] harboring pB-c2 plasmid expressing cephalosporinase CMY-2 by agar dilution method
# Type: functional
row,SMILES,MIC [µg/mL]
1,CO/N=C(\C(=O)N[C@@H]1C(=O)N2C(C(=O)[O-])=C(C[N+]3(C)CCCC3)CS[C@H]12)c1csc(N)n1,0.25
2,CC1(C)S[C@@H]2[C@H](NC(=O)[C@H](N)c3ccc(O)cc3)C(=O)N2[C@H]1C(=O)O [AMOXICILLIN],> 256
3,CO/N=C(\C(=O)N[C@@H]1C(=O)N2C(C(=O)O)=C(COC(C)=O)CS[C@H]12)c1csc(N)n1 [CEFOTAXIME],128
4,CO[C@@]1(NC(=O)Cc2cccs2)C(=O)N2C(C(=O)O)=C(COC(N)=O)CS[C@@H]21 [CEFOXITIN],> 256
5,CC(C)(O/N=C(\C(=O)N[C@@H]1C(=O)N2C(C(=O)[O-])=C(C[n+]3ccccc3)CS[C@H]12)c1csc(N)n1)C(=O)O [CEFTAZIDIME],256
6,CO/N=C(\C(=O)N[C@@H]1C(=O)N2C(C(=O)O)=C(CSc3nc(=O)c(O)nn3C)CS[C@H]12)c1csc(N)n1 [CEFTRIAXONE],128

# Tested on: Escherichia coli
# Assay: Antimicrobial activity against Escherichia coli DH5[alpha] harboring pBCSK plasmid by agar dilution method
# Type: functional
row,SMILES,MIC [µg/mL]
1,CC1(C)S[C@@H]2[C@H](NC(=O)[C@H](N)c3ccc(O)cc3)C(=O)N2[C@H]1C(=O)O [AMOXICILLIN],2
2,CO/N=C(\C(=O)N[C@@H]1C(=O)N2C(C(=O)O)=C(COC(C)=O)CS[C@H]12)c1csc(N)n1 [CEFOTAXIME],0.12
3,CO[C@@]1(NC(=O)Cc2cccs2)C(=O)N2C(C(=O)O)=C(COC(N)=O)CS[C@@H]21 [CEFOXITIN],4
4,CC(C)(O/N=C(\C(=O)N[C@@H]1C(=O)N2C(C(=O)[O-])=C(C[n+]3ccccc3)CS[C@H]12)c1csc(N)n1)C(=O)O [CEFTAZIDIME],0.5
5,CO/N=C(\C(=O)N[C@@H]1C(=O)N2C(C(=O)O)=C(CSc3nc(=O)c(O)nn3C)CS[C@H]12)c1csc(N)n1 [CEFTRIAXONE],0.12

# Tested on: not listed separately
# Assay: Antimicrobial activity against Salmonella enterica serotype Newport AM17274 expressing CMY-31 cephalosporinase by agar dilution method in presence of clavulanic acid
# Type: functional, Salmonella enterica subsp. enterica serovar Newport
# How it was run: as §1
row,SMILES,MIC [µg/mL]
1,CC1(C)S[C@@H]2[C@H](NC(=O)[C@H](N)c3ccc(O)cc3)C(=O)N2[C@H]1C(=O)O [AMOXICILLIN],> 64

# Tested on: Klebsiella pneumoniae
# Assay: Antimicrobial activity against Klebsiella pneumoniae HP205 expressing CMY-36 cephalosporinase by agar dilution method in presence of clavulanic acid in presence of clavulanic acid
# Type: functional
# How it was run: as §1
row,SMILES,MIC [µg/mL]
1,CC1(C)S[C@@H]2[C@H](NC(=O)[C@H](N)c3ccc(O)cc3)C(=O)N2[C@H]1C(=O)O [AMOXICILLIN],> 64

# Tested on: Escherichia coli
# Assay: Antimicrobial activity against Escherichia coli DH5[alpha] transformant harboring pA172 plasmid expressing cephalosporinase CMY-31 by agar dilution method in presence of clavulanic acid
# Type: functional
row,SMILES,MIC [µg/mL]
1,CC1(C)S[C@@H]2[C@H](NC(=O)[C@H](N)c3ccc(O)cc3)C(=O)N2[C@H]1C(=O)O [AMOXICILLIN],> 64

# Tested on: Escherichia coli
# Assay: Antimicrobial activity against Escherichia coli DH5[alpha] transformant harboring pH205 plasmid expressing cephalosporinase CMY-36 by agar dilution method in presence of clavulanic acid
# Type: functional
row,SMILES,MIC [µg/mL]
1,CC1(C)S[C@@H]2[C@H](NC(=O)[C@H](N)c3ccc(O)cc3)C(=O)N2[C@H]1C(=O)O [AMOXICILLIN],> 64

# Tested on: Escherichia coli
# Assay: Antimicrobial activity against Escherichia coli DH5[alpha] harboring pB-c31 plasmid expressing cephalosporinase CMY-31 by agar dilution method in presence of clavulanic acid
# Type: functional
row,SMILES,MIC [µg/mL]
1,CC1(C)S[C@@H]2[C@H](NC(=O)[C@H](N)c3ccc(O)cc3)C(=O)N2[C@H]1C(=O)O [AMOXICILLIN],> 64

# Tested on: Escherichia coli
# Assay: Antimicrobial activity against Escherichia coli DH5[alpha] harboring pB-c36 plasmid expressing cephalosporinase CMY-36 by agar dilution method in presence of clavulanic acid
# Type: functional
row,SMILES,MIC [µg/mL]
1,CC1(C)S[C@@H]2[C@H](NC(=O)[C@H](N)c3ccc(O)cc3)C(=O)N2[C@H]1C(=O)O [AMOXICILLIN],> 64

# Tested on: Escherichia coli
# Assay: Antimicrobial activity against Escherichia coli DH5[alpha] harboring pB-c2 plasmid expressing cephalosporinase CMY-2 by agar dilution method in presence of clavulanic acid
# Type: functional
row,SMILES,MIC [µg/mL]
1,CC1(C)S[C@@H]2[C@H](NC(=O)[C@H](N)c3ccc(O)cc3)C(=O)N2[C@H]1C(=O)O [AMOXICILLIN],> 64

# Tested on: Escherichia coli
# Assay: Antimicrobial activity against Escherichia coli DH5[alpha] harboring pBCSK plasmid by agar dilution method in presence of clavulanic acid
# Type: functional
row,SMILES,MIC [µg/mL]
1,CC1(C)S[C@@H]2[C@H](NC(=O)[C@H](N)c3ccc(O)cc3)C(=O)N2[C@H]1C(=O)O [AMOXICILLIN],2
